Test system: Fibroblast
Assay: Multiplex assay against human fibroblast
Type: toxicity, cell-based
Method in brief: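 Per cents of healthy-nucleus cells form the tubulin, mitochondrial-mass and membrane-permeability phenotype values. Live cells were stained at seeding with Hoechst33342, BioTracker Green Microtubule Cytoskeleton Dye, MitoTracker Red and Annexin V Alexa Fluor 680. After compound addition they were imaged on a CQ1 microscope at 37°C and 5% CO2, and CellPathfinder machine-learning gating split them into Hoechst high-intensity objects or normal cells, normal cells into healthy, pyknosed or fragmented nuclei, and pyknosed cells into mitotic or apoptotic.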

[1] = 12 h, 1 µM, compound concentration 1 uM, replicate 1
[2] = 12 h, 1 µM, compound concentration 1 uM, replicate 2
[3] = 12 h, 10 µM, compound concentration 10 uM, replicate 1
[4] = 12 h, 10 µM, compound concentration 10 uM, replicate 2
[5] = 24 h, 1 µM, compound concentration 1 uM, replicate 1
[6] = 24 h, 1 µM, compound concentration 1 uM, replicate 2
[7] = 24 h, 10 µM, compound concentration 10 uM, replicate 1
[8] = 24 h, 10 µM, compound concentration 10 uM, replicate 2
[9] = 48 h, 1 µM, compound concentration 1 uM, replicate 1
[10] = 48 h, 1 µM, compound concentration 1 uM, replicate 2
[11] = 48 h, 10 µM, compound concentration 10 uM, replicate 1
[12] = 48 h, 10 µM, compound concentration 10 uM, replicate 2

## CCOC(=O)CCNc1cc(N2CCc3ccccc3CC2)nc(-c2ccccn2)n1
[1]
  Population Apoptotic (%): 89%
  Population Fragmented Nuclei (%): 22%
  Population Healthy Nuclei (%): 60%
  Population Hoechst High Intensity Objects (%): 16%
  Population Membrane Permeable-Phenotype (%): 8%
  Population Mitochondria Different-Phenotype (%): 4%
  Population Mitotic Cells (%): 10%
  Population Normal (%): 83%
  Population Pyknosed Nuclei (%): 16%
  Population Tubulin-Different-Phenotype (%): 5%
  Total Cell Count: 214
[2]
  Population Apoptotic (%): 100%
  Population Fragmented Nuclei (%): 47%
  Population Healthy Nuclei (%): 42%
  Population Hoechst High Intensity Objects (%): 33%
  Population Membrane Permeable-Phenotype (%): 0%
  Population Mitochondria Different-Phenotype (%): 11%
  Population Mitotic Cells (%): 0%
  Population Normal (%): 66%
  Population Pyknosed Nuclei (%): 9%
  Population Tubulin-Different-Phenotype (%): 11%
  Total Cell Count: 63
[3]
  Population Apoptotic (%): 68%
  Population Fragmented Nuclei (%): 29%
  Population Healthy Nuclei (%): 50%
  Population Hoechst High Intensity Objects (%): 17%
  Population Membrane Permeable-Phenotype (%): 10%
  Population Mitotic Cells (%): 31%
  Population Normal (%): 82%
  Population Pyknosed Nuclei (%): 20%
  Population Tubulin-Different-Phenotype (%): 13%
  Total Cell Count: 175
[4]
  Population Apoptotic (%): 66%
  Population Fragmented Nuclei (%): 57%
  Population Healthy Nuclei (%): 35%
  Population Hoechst High Intensity Objects (%): 40%
  Population Membrane Permeable-Phenotype (%): 33%
  Population Mitochondria Different-Phenotype (%): 6%
  Population Mitotic Cells (%): 33%
  Population Normal (%): 60%
  Population Pyknosed Nuclei (%): 7%
  Population Tubulin-Different-Phenotype (%): 73%
  Total Cell Count: 70
[5]
  Population Apoptotic (%): 76%
  Population Fragmented Nuclei (%): 23%
  Population Healthy Nuclei (%): 63%
  Population Hoechst High Intensity Objects (%): 12%
  Population Membrane Permeable-Phenotype (%): 11%
  Population Mitochondria Different-Phenotype (%): 1%
  Population Mitotic Cells (%): 23%
  Population Normal (%): 87%
  Population Pyknosed Nuclei (%): 13%
  Population Tubulin-Different-Phenotype (%): 1%
  Total Cell Count: 225
[6]
  Population Apoptotic (%): 100%
  Population Fragmented Nuclei (%): 60%
  Population Healthy Nuclei (%): 34%
  Population Hoechst High Intensity Objects (%): 26%
  Population Membrane Permeable-Phenotype (%): 0%
  Population Mitochondria Different-Phenotype (%): 14%
  Population Mitotic Cells (%): 0%
  Population Normal (%): 73%
  Population Pyknosed Nuclei (%): 4%
  Population Tubulin-Different-Phenotype (%): 14%
  Total Cell Count: 56
[7]
  Population Apoptotic (%): 82%
  Population Fragmented Nuclei (%): 34%
  Population Healthy Nuclei (%): 50%
  Population Hoechst High Intensity Objects (%): 15%
  Population Membrane Permeable-Phenotype (%): 6%
  Population Mitochondria Different-Phenotype (%): 6%
  Population Mitotic Cells (%): 17%
  Population Normal (%): 84%
  Population Pyknosed Nuclei (%): 15%
  Population Tubulin-Different-Phenotype (%): 7%
  Total Cell Count: 180
[8]
  Population Apoptotic (%): 100%
  Population Fragmented Nuclei (%): 53%
  Population Healthy Nuclei (%): 41%
  Population Hoechst High Intensity Objects (%): 33%
  Population Membrane Permeable-Phenotype (%): 11%
  Population Mitochondria Different-Phenotype (%): 11%
  Population Mitotic Cells (%): 0%
  Population Normal (%): 66%
  Population Pyknosed Nuclei (%): 4%
  Population Tubulin-Different-Phenotype (%): 41%
  Total Cell Count: 62

## Cc1ccc(S(=O)(=O)NC2c3ccccc3Oc3ccccc32)cc1
[1]
  Population Apoptotic (%): 57%
  Population Fragmented Nuclei (%): 25%
  Population Healthy Nuclei (%): 46%
  Population Hoechst High Intensity Objects (%): 11%
  Population Membrane Permeable-Phenotype (%): 25%
  Population Mitochondria Different-Phenotype (%): 6%
  Population Mitotic Cells (%): 42%
  Population Normal (%): 88%
  Population Pyknosed Nuclei (%): 27%
  Population Tubulin-Different-Phenotype (%): 27%
  Total Cell Count: 105
[2]
  Population Apoptotic (%): 0%
  Population Fragmented Nuclei (%): 10%
  Population Healthy Nuclei (%): 76%
  Population Hoechst High Intensity Objects (%): 4%
  Population Membrane Permeable-Phenotype (%): 0%
  Population Mitochondria Different-Phenotype (%): 16%
  Population Mitotic Cells (%): 100%
  Population Normal (%): 95%
  Population Pyknosed Nuclei (%): 12%
  Population Tubulin-Different-Phenotype (%): 2%
  Total Cell Count: 49
[3]
  Population Apoptotic (%): 80%
  Population Fragmented Nuclei (%): 41%
  Population Healthy Nuclei (%): 41%
  Population Hoechst High Intensity Objects (%): 17%
  Population Membrane Permeable-Phenotype (%): 56%
  Population Mitochondria Different-Phenotype (%): 54%
  Population Mitotic Cells (%): 20%
  Population Normal (%): 82%
  Population Pyknosed Nuclei (%): 16%
  Population Tubulin-Different-Phenotype (%): 17%
  Total Cell Count: 218
[4]
  Population Apoptotic (%): 95%
  Population Fragmented Nuclei (%): 42%
  Population Healthy Nuclei (%): 34%
  Population Hoechst High Intensity Objects (%): 6%
  Population Membrane Permeable-Phenotype (%): 44%
  Population Mitochondria Different-Phenotype (%): 0%
  Population Mitotic Cells (%): 4%
  Population Normal (%): 93%
  Population Pyknosed Nuclei (%): 23%
  Population Tubulin-Different-Phenotype (%): 50%
  Total Cell Count: 106
[5]
  Population Apoptotic (%): 50%
  Population Fragmented Nuclei (%): 26%
  Population Healthy Nuclei (%): 51%
  Population Hoechst High Intensity Objects (%): 19%
  Population Membrane Permeable-Phenotype (%): 28%
  Population Mitochondria Different-Phenotype (%): 10%
  Population Mitotic Cells (%): 50%
  Population Normal (%): 80%
  Population Pyknosed Nuclei (%): 22%
  Population Tubulin-Different-Phenotype (%): 53%
  Total Cell Count: 119
[6]
  Population Apoptotic (%): 25%
  Population Fragmented Nuclei (%): 5%
  Population Healthy Nuclei (%): 88%
  Population Hoechst High Intensity Objects (%): 7%
  Population Membrane Permeable-Phenotype (%): 7%
  Population Mitochondria Different-Phenotype (%): 15%
  Population Mitotic Cells (%): 75%
  Population Normal (%): 92%
  Population Pyknosed Nuclei (%): 6%
  Population Tubulin-Different-Phenotype (%): 13%
  Total Cell Count: 65
[7]
  Population Apoptotic (%): 75%
  Population Fragmented Nuclei (%): 35%
  Population Healthy Nuclei (%): 53%
  Population Hoechst High Intensity Objects (%): 16%
  Population Membrane Permeable-Phenotype (%): 64%
  Population Mitochondria Different-Phenotype (%): 43%
  Population Mitotic Cells (%): 25%
  Population Normal (%): 83%
  Population Pyknosed Nuclei (%): 11%
  Population Tubulin-Different-Phenotype (%): 28%
  Total Cell Count: 170
[8]
  Population Apoptotic (%): 100%
  Population Fragmented Nuclei (%): 10%
  Population Healthy Nuclei (%): 68%
  Population Hoechst High Intensity Objects (%): 4%
  Population Membrane Permeable-Phenotype (%): 20%
  Population Mitochondria Different-Phenotype (%): 14%
  Population Mitotic Cells (%): 0%
  Population Normal (%): 95%
  Population Pyknosed Nuclei (%): 21%
  Population Tubulin-Different-Phenotype (%): 43%
  Total Cell Count: 84
[9]
  Population Apoptotic (%): 42%
  Population Fragmented Nuclei (%): 33%
  Population Healthy Nuclei (%): 50%
  Population Hoechst High Intensity Objects (%): 19%
  Population Membrane Permeable-Phenotype (%): 22%
  Population Mitochondria Different-Phenotype (%): 4%
  Population Mitotic Cells (%): 57%
  Population Normal (%): 80%
  Population Pyknosed Nuclei (%): 15%
  Population Tubulin-Different-Phenotype (%): 37%
  Total Cell Count: 111
[10]
  Population Apoptotic (%): 75%
  Population Fragmented Nuclei (%): 17%
  Population Healthy Nuclei (%): 75%
  Population Hoechst High Intensity Objects (%): 14%
  Population Membrane Permeable-Phenotype (%): 15%
  Population Mitochondria Different-Phenotype (%): 6%
  Population Mitotic Cells (%): 25%
  Population Normal (%): 85%
  Population Pyknosed Nuclei (%): 6%
  Population Tubulin-Different-Phenotype (%): 34%
  Total Cell Count: 68
[11]
  Population Apoptotic (%): 42%
  Population Fragmented Nuclei (%): 27%
  Population Healthy Nuclei (%): 66%
  Population Hoechst High Intensity Objects (%): 7%
  Population Membrane Permeable-Phenotype (%): 20%
  Population Mitochondria Different-Phenotype (%): 2%
  Population Mitotic Cells (%): 57%
  Population Normal (%): 92%
  Population Pyknosed Nuclei (%): 5%
  Population Tubulin-Different-Phenotype (%): 26%
  Total Cell Count: 133
[12]
  Population Apoptotic (%): 80%
  Population Fragmented Nuclei (%): 20%
  Population Healthy Nuclei (%): 72%
  Population Hoechst High Intensity Objects (%): 14%
  Population Membrane Permeable-Phenotype (%): 25%
  Population Mitochondria Different-Phenotype (%): 3%
  Population Mitotic Cells (%): 20%
  Population Normal (%): 85%
  Population Pyknosed Nuclei (%): 6%
  Population Tubulin-Different-Phenotype (%): 50%
  Total Cell Count: 84

From ChEMBL document CHEMBL4689842, “EUbOPEN Chemogenomics Library wave 1” (2021)
